# Test results taken from ChEMBL document CHEMBL3352530, “Nitrogen-containing dihydro-β-agarofuran derivatives from Tripterygium wilfordii” (J Nat Prod, 2014).
# Key:
# [1] = test system: PBMC; assay: Cytotoxicity against human PBMC after 96 hrs by flow cytometry; format: cell-based
# Procedure, shortened: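 PBMCs isolated from healthy donors by Lymphoprep density-gradient centrifugation and resuspended in complete medium. Cells at 10⁶ cells/mL incubated without stimulation for 96 h with different concentrations of compound or vehicle alone. Cell survival read by flow cytometry.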
# [2] = test system: PBMC; assay: Immunosuppressive activity in anti-CD3/anti-CD28-induced human PBMC after 96 hrs by flow cytometry; format: functional, cell-based
# Procedure, shortened: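 Healthy-donor PBMCs isolated by Lymphoprep density-gradient centrifugation, held in complete medium at 10⁶ cells/mL. Stimulated with plate-bound anti-CD3 (2 μg/mL) plus soluble anti-CD28 (1 μg/mL) monoclonal antibodies. Incubated 96 h with varying compound concentrations in DMSO (less than 0.025%) or vehicle alone. Proliferation measured by flow cytometry.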
Compound,IC50 [1] [µM],IC50 [2] [µM]
CC(=O)OC[C@]12[C@H](OC(C)=O)[C@H](OC(C)=O)[C@@H]3[C@@H](OC(C)=O)[C@@]14O[C@@]3(C)COC(=O)c1cccnc1CC[C@](C)(OC(=O)c1ccoc1)C(=O)O[C@@H]([C@H](OC(=O)c1ccoc1)[C@@H]2OC(C)=O)[C@]4(C)O,26.4,4.95
CC1(C)O[C@]23[C@H](OC(=O)c4cccnc4)[C@H]1C[C@@H](OC(=O)/C=C\c1ccccc1)[C@]2(CO)[C@@H](OC(=O)c1ccccc1)CC[C@]3(C)O,57.6,24.7
CC(=O)O[C@@H]1[C@@H]2[C@@H](OC(C)=O)[C@@]34O[C@@]2(C)COC(=O)c2cccnc2CC[C@](C)(OC(=O)c2ccoc2)C(=O)O[C@@H]([C@H](O)[C@H](O)[C@@]3(CO)[C@@H]1O)[C@]4(C)O,> 100,8.67
CC(=O)OC[C@]12[C@H](OC(C)=O)[C@H](OC(C)=O)[C@@H]3[C@@H](O)[C@@]14O[C@@]3(C)COC(=O)c1cccnc1[C@@H](C)[C@H](C)C(=O)O[C@@H]([C@H](OC(=O)c1ccccc1)[C@@H]2OC(C)=O)[C@]4(C)O,56.3,32.9
COc1c(C)c2c(c(O)c1C/C=C(\C)CCC(=O)O)C(=O)OC2 [MYCOPHENOLIC ACID],> 100,0.18
CC(=O)OC[C@]12[C@H](OC(C)=O)[C@H](OC(C)=O)[C@@H]3[C@@H](OC(C)=O)[C@@]14O[C@@]3(C)COC(=O)c1cccnc1CCC(C)(O)C(=O)O[C@@H]([C@H](OC(C)=O)[C@@H]2OC(C)=O)[C@]4(C)O (some centres not stated) [ALATUSININE],75.7,45.9
